The text below walks through data of ChEMBL document CHEMBL3286371, “wALADin benzimidazoles differentially modulate the function of porphobilinogen synthase orthologs” (J Med Chem, 2014).

The source made the active and inactive calls. The rule behind the calls is not given here.

Test [1] has as its target T1, Delta-aminolevulinic acid dehydratase, chloroplastic (Pisum sativum, UniProt P30124).
T1 sequence (P30124 whole entry): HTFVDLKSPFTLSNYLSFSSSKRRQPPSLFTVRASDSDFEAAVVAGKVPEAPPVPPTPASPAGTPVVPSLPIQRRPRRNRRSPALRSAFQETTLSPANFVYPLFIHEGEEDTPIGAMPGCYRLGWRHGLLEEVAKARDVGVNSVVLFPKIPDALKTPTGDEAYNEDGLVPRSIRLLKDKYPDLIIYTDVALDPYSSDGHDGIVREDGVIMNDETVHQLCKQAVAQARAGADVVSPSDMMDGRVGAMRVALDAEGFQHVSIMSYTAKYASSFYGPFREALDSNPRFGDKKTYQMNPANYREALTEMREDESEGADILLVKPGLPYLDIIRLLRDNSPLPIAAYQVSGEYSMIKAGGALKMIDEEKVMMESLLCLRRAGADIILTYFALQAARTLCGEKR
As to the kind of experiment: Inhibition of Pisum sativum PBGS using 5-ALA as substrate. Details: species or system Lathyrus oleraceus. The essentials:
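Pea (P. sativum) PBGS at 300 nM subunit in 100 mM BTP-HCl pH 8.5 with 1 mM MgCl2, 5 mM DTT and 0.2 mM 5-ALA, 15 min at 36 °C. Porphobilinogen detected with Ehrlich's reagent. Activity normalized to 6.7% DMSO control as 100%. IC50 from variable-slope normalized-response fit.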

The target of test [2] is T2, Delta-aminolevulinic acid dehydratase (Wolbachia sp. subsp. Brugia malayi (strain TRS), UniProt Q5GSR3).
T2 sequence (Q5GSR3 whole entry): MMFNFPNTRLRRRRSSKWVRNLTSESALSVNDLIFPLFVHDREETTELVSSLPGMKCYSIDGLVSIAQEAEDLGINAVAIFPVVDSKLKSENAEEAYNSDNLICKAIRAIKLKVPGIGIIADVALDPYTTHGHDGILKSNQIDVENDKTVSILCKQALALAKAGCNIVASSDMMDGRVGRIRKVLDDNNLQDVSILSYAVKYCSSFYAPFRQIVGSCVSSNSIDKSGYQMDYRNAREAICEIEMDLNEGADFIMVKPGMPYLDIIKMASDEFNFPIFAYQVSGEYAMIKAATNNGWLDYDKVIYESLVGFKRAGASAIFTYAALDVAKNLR
The experiment in a line: Inhibition of C-terminal His-tagged Wolbachia PBGS using 5-ALA as substrate.

For test [3], the target named is T3, Delta-aminolevulinic acid dehydratase (Escherichia coli (strain K12), UniProt P0ACB2).
T3 sequence (P0ACB2 whole entry): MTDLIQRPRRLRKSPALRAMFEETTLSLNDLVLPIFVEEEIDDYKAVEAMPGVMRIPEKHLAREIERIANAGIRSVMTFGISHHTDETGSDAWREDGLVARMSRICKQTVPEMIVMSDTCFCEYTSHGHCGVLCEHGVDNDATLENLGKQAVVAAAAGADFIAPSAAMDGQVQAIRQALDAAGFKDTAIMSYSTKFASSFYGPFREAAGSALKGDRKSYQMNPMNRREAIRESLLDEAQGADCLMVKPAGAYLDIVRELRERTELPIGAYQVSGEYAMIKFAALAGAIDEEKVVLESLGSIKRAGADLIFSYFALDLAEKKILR
The experiment in a line: Stimulation of Escherichia coli recombinant PBGS using 5-ALA as substrate. The essentials:
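E. coli PBGS at 200 nM subunit in 100 mM BTP-HCl pH 8.1 with 1 mM MgCl2, 10 μM ZnCl2, 5 mM DTT and 0.2 mM 5-ALA, 10 min at 36 °C. Porphobilinogen detected with Ehrlich's reagent. Activity normalized to control with 6.7% DMSO set at 100%. EC50 by log(agonist) vs response variable-slope fit.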

Test [4] has as its target Delta-aminolevulinic acid dehydratase (Yersinia enterocolitica W22703) (UniProt F4MUJ9). The experiment in a line: Stimulation of Yersinia enterocolitica recombinant PBGS expressed in Escherichia coli using 5-ALA as substrate relative to control. The essentials: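 Y. enterocolitica PBGS, expressed in E. coli from pET3, at 150 nM subunit in 100 mM BTP-HCl pH 8.0 with 1 mM MgCl2, 5 mM DTT, 100 mM KCl and 0.2 mM 5-ALA, 10 min at 36 °C. Porphobilinogen read with Ehrlich's reagent. Activity normalized to 6.7% DMSO control as 100%. EC50 from variable-slope agonist fit.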

Test [5] addresses T4, Delta-aminolevulinic acid dehydratase (Pseudomonas aeruginosa (strain ATCC 15692 / PAO1 / 1C / PRS 101 / LMG12228), UniProt Q59643). The experiment in a line: Stimulation of Pseudomonas aeruginosa PAO1 recombinant PBGS using 5-ALA as substrate. Put shortly:
(§1)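 His-tagged PaPBGS at 150 nM subunit in 100 mM Tris-HCl pH 8.0 with 1 mM MgCl2, 100 mM KCl and 0.2 mM 5-ALA, 10 min at 36 °C, with turnover at most 30%. Porphobilinogen read with Ehrlich's reagent. Activity normalized to 6.7% DMSO control as 100%. EC50 from variable-slope agonist fit.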

Test [6] concerns the target Delta-aminolevulinic acid dehydratase (Pseudomonas aeruginosa (strain ATCC 15692 / PAO1 / 1C / PRS 101 / LMG12228)) (UniProt Q59643). As to the kind of experiment: Stimulation of Pseudomonas aeruginosa PAO1 recombinant PBGS using 5-ALA as substrate relative to control. The essentials:
as §1

The nature of test [7]: Stimulation of Toxoplasma gondii recombinant PBGS using 5-ALA as substrate. The essentials:
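T. gondii PBGS, expressed from pET-21b in BL21 E. coli and purified, at 250 nM subunit in 100 mM Tris-HCl pH 8.0 with 1 mM MgCl2, 5 mM DTT and 0.2 mM 5-ALA, 20 min at 36 °C. Porphobilinogen detected with Ehrlich's reagent. Activity normalized to 6.7% DMSO control. EC50 by variable-slope agonist fit.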

Test [8] concerns Toxoplasma gondii. The experiment in a line: Stimulation of Toxoplasma gondii recombinant PBGS using 5-ALA as substrate relative to control. Put shortly:
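Recombinant T. gondii PBGS (hemB in pET-21b, expressed in BL21 E. coli) at 250 nM subunit in 100 mM Tris-HCl pH 8.0, 1 mM MgCl2, 5 mM DTT, with 200 μM 5-ALA, 20 min at 36 °C. Porphobilinogen was read with Ehrlich's reagent, and turnover was kept at or below 30%.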

The target in test [9] is T5, Delta-aminolevulinic acid dehydratase (Drosophila melanogaster, UniProt Q9VTV9).
T5 sequence (Q9VTV9 whole entry): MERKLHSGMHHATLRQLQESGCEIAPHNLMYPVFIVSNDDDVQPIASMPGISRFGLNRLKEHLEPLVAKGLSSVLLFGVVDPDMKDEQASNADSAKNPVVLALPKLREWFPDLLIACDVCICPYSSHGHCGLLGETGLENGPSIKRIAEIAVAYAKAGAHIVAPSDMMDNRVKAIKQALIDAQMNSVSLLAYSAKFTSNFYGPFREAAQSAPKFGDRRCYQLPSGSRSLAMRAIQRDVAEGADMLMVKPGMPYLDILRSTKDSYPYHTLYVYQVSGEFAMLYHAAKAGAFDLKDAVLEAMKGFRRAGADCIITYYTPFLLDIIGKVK
The experiment in a line: Inhibition of Drosophila melanogaster recombinant PBGS using 5-ALA as substrate.

Test [10] addresses T6, Delta-aminolevulinic acid dehydratase (Homo sapiens, UniProt P13716).
T6 sequence (P13716 whole entry): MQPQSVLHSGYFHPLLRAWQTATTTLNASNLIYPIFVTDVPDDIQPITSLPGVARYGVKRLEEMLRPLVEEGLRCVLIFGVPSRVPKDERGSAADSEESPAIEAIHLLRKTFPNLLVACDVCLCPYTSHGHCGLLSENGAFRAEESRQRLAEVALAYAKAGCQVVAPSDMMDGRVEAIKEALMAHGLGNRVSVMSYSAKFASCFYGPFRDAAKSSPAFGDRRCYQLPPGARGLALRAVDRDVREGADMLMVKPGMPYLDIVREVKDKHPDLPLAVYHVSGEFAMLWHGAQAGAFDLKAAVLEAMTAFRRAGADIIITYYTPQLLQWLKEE
As to the kind of experiment: Inhibition of human PBGS using 5-ALA as substrate.

For test [11], the target named is T4, Delta-aminolevulinic acid dehydratase. As to the kind of experiment: Inhibition of Pseudomonas aeruginosa PAO1 recombinant PBGS using 5-ALA as substrate. The essentials:
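Turnover kept at or below 30%. Porphobilinogen measured with Ehrlich's reagent. IC50 by variable-slope fit of activity normalized to DMSO control.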

The nature of test [12]: Ratio of IC50 for Pisum sativum PBGS to IC50 for C-terminal His-tagged Wolbachia PBGS.
Test [13] concerns the target T7, Delta-aminolevulinic acid dehydratase (Escherichia coli (strain K12)) (UniProt P0ACB2).
T7 sequence (whole entry): T3 sequence (P0ACB2 whole entry)
The experiment in a line: Stimulation of Escherichia coli recombinant PBGS using 5-ALA as substrate at […].

Test [14] addresses T7, Delta-aminolevulinic acid dehydratase (Escherichia coli (strain K12)). The experiment in a line: Inhibition of Escherichia coli recombinant PBGS using 5-ALA as substrate at […].
The target of test [15] is Delta-aminolevulinic acid dehydratase (Yersinia enterocolitica W22703) (UniProt F4MUJ9). The experiment in a line: Stimulation of Yersinia enterocolitica recombinant PBGS expressed in Escherichia coli using 5-ALA as substrate at […].
For test [16] the target is unchanged. The experiment in a line: Inhibition of Yersinia enterocolitica recombinant PBGS expressed in Escherichia coli using 5-ALA as substrate at […].
The target of test [17] is Delta-aminolevulinic acid dehydratase (Pseudomonas aeruginosa (strain ATCC 15692 / PAO1 / 1C / PRS 101 / LMG12228)) (UniProt Q59643). The experiment in a line: Stimulation of Pseudomonas aeruginosa PAO1 recombinant PBGS using 5-ALA as substrate at […].
Test [18] shares this target. The experiment in a line: Inhibition of Pseudomonas aeruginosa PAO1 recombinant PBGS using 5-ALA as substrate at […].
For test [19], the system named is Toxoplasma gondii. As to the kind of experiment: Stimulation of Toxoplasma gondii recombinant PBGS using 5-ALA as substrate at […].
In test [20] the test system is Toxoplasma gondii. The experiment in a line: Inhibition of Toxoplasma gondii recombinant PBGS using 5-ALA as substrate at […].
Test [21] concerns the target T7, Delta-aminolevulinic acid dehydratase (Escherichia coli (strain K12)). As to the kind of experiment: Stimulation of Escherichia coli recombinant PBGS using 5-ALA as substrate relative to control. The essentials:
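E. coli PBGS at 200 nM subunit in 100 mM BTP-HCl pH 8.1 with 1 mM MgCl2, 10 μM ZnCl2, 5 mM DTT and 0.2 mM 5-ALA, 10 min at 36 °C. Porphobilinogen detected with Ehrlich's reagent. EC50 by log(agonist) vs response variable-slope fit.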

The target of test [22] is Delta-aminolevulinic acid dehydratase (Yersinia enterocolitica W22703, UniProt F4MUJ9). As to the kind of experiment: Stimulation of Yersinia enterocolitica recombinant PBGS expressed in Escherichia coli using 5-ALA as substrate.
Sequence of Delta-aminolevulinic acid dehydratase (Yersinia enterocolitica W22703, UniProt F4MUJ9) (F4MUJ9 whole entry): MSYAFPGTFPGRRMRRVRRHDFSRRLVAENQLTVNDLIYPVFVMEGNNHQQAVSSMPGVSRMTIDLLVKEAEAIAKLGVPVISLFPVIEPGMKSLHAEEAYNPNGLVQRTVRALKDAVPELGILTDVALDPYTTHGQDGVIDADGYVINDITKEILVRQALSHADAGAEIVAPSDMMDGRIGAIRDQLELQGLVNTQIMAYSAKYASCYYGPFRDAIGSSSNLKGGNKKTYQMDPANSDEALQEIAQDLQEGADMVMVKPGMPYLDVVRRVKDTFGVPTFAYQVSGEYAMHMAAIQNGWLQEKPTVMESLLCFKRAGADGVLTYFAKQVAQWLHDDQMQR

Sequence of Delta-aminolevulinic acid dehydratase (Yersinia enterocolitica W22703) (F4MUJ9 as listed by the source): as the sequence (F4MUJ9 whole entry) above
T4 sequence (Q59643 whole entry): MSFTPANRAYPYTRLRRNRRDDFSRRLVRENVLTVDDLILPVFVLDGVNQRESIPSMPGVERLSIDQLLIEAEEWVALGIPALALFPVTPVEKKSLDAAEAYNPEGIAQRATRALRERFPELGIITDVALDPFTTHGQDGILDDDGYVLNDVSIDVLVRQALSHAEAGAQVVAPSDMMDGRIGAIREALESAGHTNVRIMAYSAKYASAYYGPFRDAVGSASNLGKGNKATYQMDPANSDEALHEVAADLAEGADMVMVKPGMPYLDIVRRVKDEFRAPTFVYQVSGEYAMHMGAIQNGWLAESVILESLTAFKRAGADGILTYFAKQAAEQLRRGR
Sequence of Delta-aminolevulinic acid dehydratase (Pseudomonas aeruginosa (strain ATCC 15692 / PAO1 / 1C / PRS 101 / LMG12228)) (Q59643 whole entry): as above

Broadly, the IC50 is the point on the concentration scale where inhibition reaches its midpoint. Broadly, the EC50 is the concentration at which the effect is half-maximal. Turning to `O=C(O)c1ccc2c(c1)nc(CCNC(=O)c1cccs1)n2Cc1ccc(C(F)(F)F)cc1`, the IC50 in [1] was found to be 44.3 µM; in test [2], 38.6 µM; in [9], 1010 µM; in test [10], 637 µM. For the same molecule, the EC50 is 39 µM in test [3], 68 µM in test [5] and 37 µM in test [7]. Moreover, the figures for the Smax (in test [4]; in [6]; in the test on Toxoplasma gondii [8]) were 142%, 140% and 118%, respectively.

With `O=C(O)c1c2c(nc3ccccc13)CCN(C(=O)c1cccc(C(F)(F)F)c1)C2`, the figures for the IC50 in test [11], in test [1] and in test [9] were 475 µM, 88.2 µM and over 1000 µM, respectively. In addition, the Ratio IC50 in test [12] worked out at 10. Moreover, the Smax (in [13]; in test [15]; in test [17]; in the test with Toxoplasma gondii [19]) was 100% in each case. For the same molecule, the inhibition entry (in test [14]; in [16]; in [18]; with Toxoplasma gondii [20]) was “inactive” throughout.

For the molecule `O=C(O)c1ccc2c(c1)ncn2Cc1cccc(C(F)(F)F)c1`, the IC50 in test [11] came to 94 µM; in [1], 18.5 µM; in test [2] it was 13 µM; in test [9], 340 µM; in test [10] it was 197 µM. In addition, the Smax (in [13]; in test [15]; in test [17]; in the test with Toxoplasma gondii [19]) was 100% each time. Also, the inhibition result (in [14]; in test [16]; in [18]; in the test with Toxoplasma gondii [20]) was “inactive” throughout.

Consider `O=C(NCCc1nc2c(C(=O)O)cccc2n1Cc1cccc(C(F)(F)F)c1)c1cccs1`, for which the IC50 in [1] was over 500 µM; in test [2] it was 500 µM; in test [9] it was over 1000 µM; in test [10], 500 µM. Also, the EC50 in test [3] was 19 µM; in test [22], 23 µM; in [5], 15 µM; in test [7], 21 µM. For the same molecule, the Smax in test [21] came out at 116%; in [4], 123%; in [6], 136%; in the test with Toxoplasma gondii [8] it was 130%. Moreover, the inhibition entry in test [18] was “inactive”.
